Compound activity deposited in PubChem BioAssay by Broad Institute.
Only some compounds are listed: those with a hit (about 4% of all), similar ones and a draw of the others.
rRNA inh HTS = inhibits bacterial ribosomal RNA function over humanized ribosomes. E. coli WT GFP vs humanized-ribosome RFP mutants, fluorescence, 24 h; stronger effect = lower value; DMSO median 0, no signal -100. AID 720706. GFP signal change (wild-type ribosome), % (test concentration not listed). 350,000 compounds, 1.6% hits;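 active means significant combined selectivity score with lowered wild-type GFP, culture density cut under 30%, mutant RFP and density less affected; inactive means any of these conditions unmet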
SIRT5 inh = sirtuin-5 (human) deacylase inhibition. Q9NXA8. Purified SirT5, succinyl-peptide AMC, trypsin-coupled fluorescence. inhibition, % at 15 µM. 330,000 compounds, 1.1% hits; in the data active means inhibition above about 15%
Target sequence (Q9NXA8 whole entry, looked up): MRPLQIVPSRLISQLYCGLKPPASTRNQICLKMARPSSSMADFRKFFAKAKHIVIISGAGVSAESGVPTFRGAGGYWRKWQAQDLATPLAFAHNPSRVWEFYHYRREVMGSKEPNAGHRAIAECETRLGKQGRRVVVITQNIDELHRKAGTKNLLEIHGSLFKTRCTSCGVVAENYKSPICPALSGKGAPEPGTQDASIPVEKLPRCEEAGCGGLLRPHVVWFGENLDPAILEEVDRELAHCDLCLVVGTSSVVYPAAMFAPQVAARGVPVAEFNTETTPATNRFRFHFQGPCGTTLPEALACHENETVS
C2C12 statin = suppressors of simvastatin-induced myotoxicity in C2C12 myotubes | rescue of ATP level, % at 7.49 µM | ATP luminescence, 48 h; scaled: DMSO 0, geranylgeraniol control 100 | 330,000 compounds, 0.78% hits | AID 602340;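 active means mean ATP rescue above about 67%, or every replicate alone reaching that limit, limit read from the data, passing the limit was not always enough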;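 further: myotubes were challenged with 10 µM simvastatin during compound exposure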
E-selectin induc = E-selectin induction on HUVECs | HUVEC E-selectin immunofluorescence imaging; normalized: neutral wells 0, TNF-alpha wells 100 | activation, % at 7.58 µM | 260,000 compounds, 0.37% hits;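 active means mean E-selectin-positive cell signal at least 10% of the positive control, reached in at least 60% of replicates, without over 20% cell loss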
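Assay system: HUVEC, human umbilical vein endothelial cells / Amount: 3,000 HUVEC/well / Controls: TNF-alpha positive control, DMSO neutral control / Compound dosing: single concentration / Medium: EGM-2 over gelatin coat / Evaluation: percent E-selectin-positive cells / Signal: immunofluorescence imaging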
FGF22 binding = shifts melting point of recombinant human FGF22; AID 651658; recombinant FGF22 thermal shift, SYPRO orange fluorescence; percent of sucrose octasulfate shift, DMSO zero; 340,000 compounds, 1.5% hits; activity (Tm shift, normalised), % at 9.99 µM;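 active means mean Tm shift, scaled 0 neutral to 100 positive control, at about 1.3% or above, every replicate too, limit read from the data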
Target sequence (Q9HCT0 whole entry, looked up): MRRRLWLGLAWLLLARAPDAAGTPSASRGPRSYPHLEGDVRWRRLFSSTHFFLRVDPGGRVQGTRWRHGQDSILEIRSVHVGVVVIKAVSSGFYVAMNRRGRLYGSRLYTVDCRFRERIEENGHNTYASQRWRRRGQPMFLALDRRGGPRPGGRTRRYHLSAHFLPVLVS
FN deposition inh = fibronectin deposition inhibition; inhibition, % at 12.6 µM; 350,000 compounds, 0.086% hits; AH1F fibroblasts, Alexa488-fibronectin deposition fluorescence, overnight; AID 743247;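 active means mean inhibition across replicates of 30% or more, regardless of how many single replicates reach that level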;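 further: positive control wells lacked labelled fibronectin entirely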
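Material: AH1F fibroblast monolayer depositing Alexa488-labelled fibronectin into matrix / Amount: 10000 AH1F cells per well / Signal: fluorescence 485/525 nm / Medium: DMEM, 2% serum / Compound: single dose, pinned / Incubation: 1 h cell adhesion before compound, then overnight fibronectin incubation / Reagent: Alexa488-FN, 24 nM final / Read-out: inhibition of fibronectin deposition signal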
* hit, by the source's call; . = no result given; ! = not active in a repeat.

SMILES	rRNA inh HTS	SIRT5 inh	C2C12 statin	E-selectin induc	FGF22 binding	FN deposition inh
COC(=O)CN1C(=S)N(Cc2ccccc2)C(=O)C1CC(=O)Nc1ccc(OC)cc1 (configuration not stated)	.	.	-12	.	.	1
C/C=C/c1ccc2c(c1)O[C@H](CN(C)C(=O)CN1CCOCC1)[C@H](C)CN([C@@H](C)CO)S2(=O)=O	3	0	5	-4	0	-9
CC(C)OC(=O)N(C)C[C@H]1OCc2ccccc2-c2c(n(C)c3ccccc23)C(=O)N([C@H](C)CO)C[C@H]1C	3	3	4	0	0	-2
COc1ccc2c(=O)c(C(=O)NCc3ccccc3)c[nH]c2c1	-2	3	1	1	0	7
c1ccc(Cc2cnc(N3CCN(Cc4cccc(-c5ccsc5)n4)CC3)nc2)cc1	-36*	3	.	0	0	-5
C[C@H](CO)N1C[C@H](C)[C@@H](CN(C)C(=O)Nc2ccc(C(F)(F)F)cc2)Oc2ccc(NC(=O)Nc3ccccc3)cc2C1=O	-10	2	-37	0	19*!	12
CN(C)S(=O)(=O)c1cccc(COC(=O)c2ccc(Cl)cc2O)c1	-17	-2	.	0	0	2
O=C(Nc1ccc(S(=O)(=O)N2CCCC2)cc1)N1c2ccccc2Sc2ccccc21	-14	0	7	.	2.3*	.
COCCCNC(=O)c1cccn2c(=O)c3cc4ccccc4cc3nc12	-9	1	182*	.	.	.
O=C(O)c1ccc(N/N=C/C2=C(N3CCOCC3)C(=C\c3ccccc3)/CC2)cc1	-36*	19*	-33	.	0	5
O=c1nc(Oc2ccccc2)nc2ncccn12	5	.	.	0	43*	0
CCCNC(=O)C[C@@H]1C[C@H]2c3cc(NC(=O)NC4CCCC4)ccc3O[C@H]2[C@@H](CO)O1	5	-3	-6	0	0	-2
CON(C)C(=O)[C@H]1C[C@@H]2[C@H](C[C@@H](c3ccccc3)[C@H]1C)N(c1ccc(F)cc1)C(=O)N2CCCOc1ccccc1	9	.	.	0	42	-1
CO[C@H]1CN(C)C(=O)c2ccc(NC(=O)Nc3ccc(Cl)c(Cl)c3)cc2OC[C@H](C)NC[C@@H]1C	-60	11	-59	0	-1	31*!
CN1C(=O)c2cc(NC(=O)Nc3cccc(Cl)c3)ccc2OC[C@H]2O[C@H](CC(=O)NCCc3ccncc3)CC[C@@H]21	-6	-2	13	0	0	-30
CC1CCCC(NC(=O)COC(=O)[C@@H](NC(=O)c2ccc(F)cc2)C(C)C)C1C (some centres not stated)	3	.	0	0	1	-6
N#CC1=C(N)OC2=C(CCc3ccccc32)C1c1ccccc1Cl (configuration not stated)	-22*	-1	-63	.	0	13
COc1cc(NC(=O)CSc2nncn2C)c(C)cc1[N+](=O)[O-]	.	-4	3	.	43*	-1
O=C(C[C@H]1CC[C@@H](NC(=O)Nc2ccccc2)[C@@H](CO)O1)NCc1ccccn1	3	0	-5	-1	0	.
CN(C)C(=O)c1ccc(-c2ccc([C@@H]3[C@@H](CO)N4C(=O)CN(C(=O)C5CCC5)C[C@@H]34)cc2)cc1	2	.	.	0	.	13
O=C(C[C@@H]1C=C[C@H](NC(=O)c2ccncc2)[C@H](CO)O1)NCCc1ccncc1	0	0	3	0	0	-6
CO[C@H]1CN(C)C(=O)c2ccc(NS(=O)(=O)c3ccc(F)cc3)cc2OC[C@H](C)NC[C@H]1C	2	3	1	0	0	5
CC(=O)N1CCN(CC(=O)Nc2ccc3c(c2)CCC3)CC1	13	-1	.	.	44*	-4
O=C(Nc1ccccc1)N1C[C@@H]2[C@H](c3ccccc31)[C@@H](CO)N2Cc1ccccc1	-7	1	-13	0	0	.
CC1=C(C(=O)N(C(C)C)C(C)C)CC(CC(=O)NCCN2CCOCC2)C(=O)N1CCCN1CCCC1=O (configuration not stated)	6	16*	4	0	0	1
SMILES	rRNA inh HTS	SIRT5 inh	C2C12 statin	E-selectin induc	FGF22 binding	FN deposition inh
Cc1ccc(Nc2c([N+](=O)[O-])c(=O)oc3ccccc23)cc1	.	1	.	0	0	20
O=c1c2[nH]c3ccccc3c2ncn1C1CCCCC1	.	.	-2	.	.	0
C[n+]1c(-c2ccccc2)cc2c(=Cc3ccc([N+](=O)[O-])cc3)c3ccccc3n21	-18	-1	.	122*	0	3
O=C(CSc1nnnn1-c1ccccc1)CSc1nnnn1-c1ccccc1	-28*	3	11	.	0	.
NC(=S)NN=C1CCC(C2CCCCC2)CC1 (configuration not stated)	-45*	3	-26	0	0	-11
COc1ccc(-c2nc(N)n[nH]2)cc1	.	.	-7	.	.	.
Cc1noc(C)c1NC(=O)N(C)C[C@@H]1Oc2ccc(NC(=O)c3ccncc3)cc2CC(=O)N([C@H](C)CO)C[C@@H]1C	4	-2	-34	.	0	-9
COc1ccccc1-c1ccc2n(c1=O)C[C@H]1[C@H](CO)[C@@H](C(=O)NCc3ccccn3)[C@@H]2N1C	1	-5	.	0	.	.
C[C@H](CO)N1C[C@H](C)[C@H](CN(C)S(=O)(=O)c2ccc(Cl)cc2)OCCCC[C@H](C)Oc2ccc(NS(=O)(=O)c3ccc(F)cc3)cc2C1=O	1	23*	-1	.	1	1
COC(=O)N/N=C/c1cc(Cl)c(OCc2ccccc2F)c(OC)c1	-16*	-2	.	.	0	-1
COCCn1c(C)cc(C(=O)CSc2nc3ccccc3o2)c1C	.	.	85*	.	.	1
Cc1ccc(-n2c(-c3ccccc3)c[n+]3c2CCc2ccccc2-3)c(C)c1	-53*	-1	.	-1	0	-8
CC(C)CC#Cc1cnc2c(c1)C(=O)N([C@@H](C)CO)C[C@@H](C)[C@H](CN(C)C(=O)c1ccc3c(c1)OCO3)O2	4	3	78*	1	0	.
O=C(CCC(=O)Nc1ccc(Br)cc1)N/N=C/c1ccccc1O	-15*	-7	13	0	0	2
CN(C)S(=O)(=O)c1cccc(NC(=O)c2cc3c(=O)n4ccccc4nc3s2)c1	4	16*	-3	0	0	-1
